# Bioassay records deposited in PubChem by The Scripps Research Institute Molecular Screening Center.
# Only some compounds are listed: those with a hit (about 1.8% of all), similar ones and a draw of the others.
# M5 antag – antagonists of human muscarinic M5 receptor (CHRM5) | inhibition, % at 3 µM | 0.59% of 360,000 active | P08912 | CHO-hM5 cells, Fluo-8 calcium fluorescence, ACh EC80;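 active means inhibition above a per-plate cutoff, the mean of that plate's test compounds plus 3 SD, cut at about 27% in these data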;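 further: 0% = acetylcholine EC80 with DMSO and 100% = DMSO without agonist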
# Target sequence (P08912 whole entry, looked up): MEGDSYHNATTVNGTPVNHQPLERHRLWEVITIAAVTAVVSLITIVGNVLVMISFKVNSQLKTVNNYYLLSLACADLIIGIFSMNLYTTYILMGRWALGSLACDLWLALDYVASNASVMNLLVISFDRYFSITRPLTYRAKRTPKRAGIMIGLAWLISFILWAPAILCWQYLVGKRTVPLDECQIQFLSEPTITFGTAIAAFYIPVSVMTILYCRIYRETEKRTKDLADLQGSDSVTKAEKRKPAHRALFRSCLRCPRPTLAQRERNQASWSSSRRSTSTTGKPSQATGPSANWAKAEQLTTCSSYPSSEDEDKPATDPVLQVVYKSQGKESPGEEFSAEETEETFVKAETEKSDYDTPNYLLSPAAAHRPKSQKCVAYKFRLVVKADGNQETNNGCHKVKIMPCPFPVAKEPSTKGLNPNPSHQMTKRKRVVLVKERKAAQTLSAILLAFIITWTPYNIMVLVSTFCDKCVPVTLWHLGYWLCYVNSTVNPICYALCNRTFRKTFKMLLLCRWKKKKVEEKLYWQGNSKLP
# M4 PAM – positive allosteric modulators of human muscarinic M4 receptor; 0.4% of 360,000 active; CHO-K1 hM4/Gqi5, Fluo-8 calcium fluorescence, ACh EC20; 0% = ACh EC20, 100% = maximal ACh; activation, % at 3 µM; P08173;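 active means activation above its plate's cutoff, the mean activation of sample wells plus 3 SD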
# M4 antag – CHRM4 antagonism in calcium assay | P08173 | CHO-hM4 cells, ACh EC80, Fluo-8 calcium fluorescence | inhibition, % at 3 µM | 0.73% of 360,000 active | AID 624125;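 active means inhibition above its plate's cutoff, the mean inhibition of sample wells plus 3 SD, cut at about 27% in these data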;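 further: 0% = acetylcholine EC80 with DMSO and 100% = DMSO without agonist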
# M4 ag – agonists of human muscarinic M4 receptor (CHRM4). P08173. CHO-K1 hM4/Gqi5, Fluo-8 calcium fluorescence; vehicle 0%, full acetylcholine response 100%. activation, % at 3 µM. 0.14% of 360,000 active;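 active means activation above the run mean over all test wells plus 3 SD, cut at about 32% in these data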;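 further: peak over basal fluorescence ratio per well then scaled between controls; 0% = DMSO wells and 100% = acetylcholine at EC100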
# M5 ag – agonists of human muscarinic M5 receptor (CHRM5); P08912; CHO-K1 hM5 cells, Fluo-8 calcium fluorescence; 0% DMSO wells, 100% maximal acetylcholine response; activation, % at 3 µM; 0.19% of 360,000 active;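 active means activation above the run's mean over test compounds plus 3 SD, cut at about 23% in these data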;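 further: signal is peak over basal fluorescence ratio across the kinetic read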
# CHRM5 PAM – potentiates acetylcholine response at human M5 receptor; P08912; CHO-K1 hM5, Fluo-8 calcium, ACh EC20 PAM; 0% = ACh EC20, 100% = ACh EC100; activation, % at 3 µM; 0.3% of 360,000 active; AID 624038;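 active means activation above the run cutoff, the mean activation of all test compounds plus 3 SD, cut at about 18% in these data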
#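 Measured by: Fluo-8 calcium fluorescence; material: human M5 receptor in CHO-K1 cells; schedule: Post-acetylcholine fluorescence recording 140 s; benchmarks: low control EC20 acetylcholine (0%), high control EC100 acetylcholine (100%); read-out: Max/basal fluorescence ratio as % of EC20–EC100 ACh window; compound: single dose, 3 µM nominal final test concentration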
# An asterisk follows results filed as active.
SMILES,M5 antag,M4 PAM,M4 antag,M4 ag,M5 ag,CHRM5 PAM
O=C(NC(Cc1ccccc1)C(=O)O)/C(=C\c1ccc(Br)cc1)NC(=O)c1ccc(Br)o1 (centres undefined),-8,-4,15,0,2,6
CN1CCC2(CC1)N=C(c1ccc(F)cc1)C(=S)N2C(=O)c1ccc(C(C)(C)C)cc1,33*,-2,5,2,-10,-21
CCNc1nc(NCC)nc(N(C#N)C(C)C)n1,6,3,5,0,4,6
O=C(COc1ccc(F)cc1Cl)Nc1ccc(S(=O)(=O)Nc2nccs2)cc1,-5,2,-1,3,0,-4
CC(=O)Nc1ccc(NC(=O)C(C)OC(=O)/C(C#N)=C/c2ccc(N(C)C)cc2)cc1 (centres undefined),61*,-4,1,7,16,-17
Cc1ccc(F)cc1CNC(=O)C1CCC(=O)N(CCc2ccccc2)C1 (centres undefined),8,1,7,1,-1,2
COCCN(C(=O)CCC(=O)Nc1cc(C)on1)C(C(=O)NC(C)(C)C)c1cccc(OC)c1OC (centres undefined),-1,11,6,0,-3,14
COc1ccc([N+](=O)[O-])cc1NC(=O)C(C)c1ccccc1 (centres undefined),10,-3,7,-1,-3,-3
Cc1c(O)cc2c(c1O)C(=O)CC(c1ccccc1)O2 (centres undefined),84*,-17,94*,60*,47*,-17
Cc1ccc(S(=O)(=O)Nc2ccc3c(c2)CC(=O)N([C@H](C)CO)C[C@@H](C)[C@H](CN(C)S(=O)(=O)c2ccccc2)O3)cc1,10,-21,33*,-1,-2,-1
CCCCCCCc1nc2sc3c(c2c(=O)n1N)CC(C)(C)OC3,15,7,7,0,-2,-1
Nc1nc(-c2ccccn2)nc(N)c1Cc1ccccc1F,-8,6,22,2,5,4
O=C1CCCN2N=C(SCC(=O)Nc3cccc(C(F)(F)F)c3)SC2=N1,36*,-14,12,14,6,-13
O=S(=O)(Nc1ccc(N2CCOCC2)cc1)c1cc(Cl)ccc1Cl,12,1,-8,6,3,18*
CC(C)Cn1c(=O)c(C(=O)Nc2ccncc2)c(O)c2ccccc21,100*,-47,98*,1,-20,-33
COCC1CCCCC1OS(N)(=O)=O (centres undefined),-3,2,-2,1,4,10
CCN=C(NCC)SC1CC(=O)N(c2cccc(OCC)c2)C1=O (centres undefined),28*,-9,33*,19,5,-19
O=C1NC(=O)C(Cc2c[nH]c3ccccc23)N1 (centres undefined),-10,-1,1,1,-1,2
C[C@@H]1CN([C@H](C)CO)C(=O)CCCn2cc(nn2)CO[C@H]1CN(C)C(=O)Nc1cccc(F)c1,-1,0,-6,1,1,-3
COc1ccc(C(=O)/C=C/C(=O)N(CC(=O)NC2CCCCC2)Cc2cccs2)c(O)c1,19,-18,34*,16,11,-4
CCNC(=S)N1CCC(C(=O)c2ccc(F)cc2)CC1,5,0,3,1,2,-1
O=C(O)CSc1nnc2c(n1)[nH]c1ccccc12,34*,1,3,1,-5,-11
O=C(c1cccc(Cl)c1)N1CCN(CCCc2ccccc2)CC1,-4,-4,-6,2,-6,-3
Cc1occc1C(=O)Nc1ccc(Br)cc1F,-6,7,4,0,-3,30*
Cc1nn(CC(=O)NC(=O)c2ccccc2)c(C)c1[N+](=O)[O-],11,23*,-9,0,0,0
COCCn1c(SCC(=O)Nc2cc(C)on2)nc2c(c1=O)SC(C)C2 (centres undefined),2,4,5,1,-2,9
Nc1nc2ccccc2cc1C(=O)NCCCCc1ccccc1,28*,-8,14,17,8,-23
